Laboratory results from ChEMBL document CHEMBL1153639, “A facile synthesis and antimycobacterial evaluation of novel spiro-pyrido-pyrrolizines and pyrrolidines” (2009).
In brackets after ≈: the same amount, converted by molar mass.

Tests used:
[1] = test system: Mycobacterium tuberculosis; assay: Antimycobacterial against Mycobacterium tuberculosis H37Rv by agar dilution method; assay type: functional
In short: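 MIC read by agar dilution against M. tuberculosis H37Rv, run in triplicate.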

[2] = test system: Mycolicibacterium smegmatis; assay: Antimycobacterial against Mycobacterium smegmatis MC2 by agar dilution method; assay type: functional
In short: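 MIC read by agar dilution, run in triplicate against M. smegmatis MC², screened in parallel with M. tuberculosis and an MDR-TB clinical isolate.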

Row | Structure (SMILES) | MIC [1] [µM] | MIC [2] [µM]
1 | CN1CCC(=O)[C@]2(C1)[C@@H](c1ccc(Cl)cc1Cl)[C@@H]1CCCN1[C@@]21C(=O)Nc2ccccc21 | 3.32 (≈ 1.56 µg/mL) | 53.1 (≈ 25 µg/mL)
2 | CN1CCC(=O)[C@]2(C1)[C@@H](c1ccccc1Cl)[C@H](c1ccccc1)N[C@@]21C(=O)Nc2ccccc21 | 13.2 (≈ 6.25 µg/mL) | 53 (≈ 25 µg/mL)
3 | CN1CCC(=O)[C@]2(C1)[C@@H](c1ccc(Cl)cc1Cl)CN(C)[C@@]21C(=O)Nc2ccccc21 | 1.76 (≈ 0.782 µg/mL) | 56.3 (≈ 25 µg/mL)
4 | CN1CCC(=O)[C@]2(C1)[C@@H](c1cccc(F)c1)CN(C)[C@@]21C(=O)Nc2ccccc21 | 7.95 (≈ 3.13 µg/mL) | 63.5 (≈ 25 µg/mL)
5 | Cc1ccc([C@H]2CN(C)[C@@]3(C(=O)Nc4ccccc43)[C@@]23CN(C)CCC3=O)cc1 | 16.1 (≈ 6.25 µg/mL) | 32.1 (≈ 12.5 µg/mL)
6 | NNC(=O)c1ccncc1 [ISONIAZID] | 0.39 (≈ 0.0535 µg/mL) | 45.6 (≈ 6.25 µg/mL)
7 | CN1CCC(=O)[C@]2(C1)[C@@H](c1cccc(F)c1)[C@H](c1ccccc1)N[C@@]21C(=O)Nc2ccccc21 | 6.87 (≈ 3.13 µg/mL) | 54.9 (≈ 25 µg/mL)
8 | CN1CCC(=O)[C@]2(C1)[C@@H](c1ccccc1Cl)[C@@H]1CCCN1[C@@]21C(=O)Nc2ccccc21 | 3.58 (≈ 1.56 µg/mL) | 28.7 (≈ 12.5 µg/mL)
9 | CN1CCC(=O)[C@]2(C1)[C@@H](c1cccc(F)c1)[C@@H]1CCCN1[C@@]21C(=O)Nc2ccccc21 | 7.46 (≈ 3.13 µg/mL) | 29.8 (≈ 12.5 µg/mL)
10 | CC[C@@H](CO)NCCN[C@@H](CC)CO [ETHAMBUTOL] | 7.64 (≈ 1.56 µg/mL) | 122 (≈ 25 µg/mL)
11 | Cc1ccc([C@H]2[C@H](c3ccccc3)N[C@@]3(C(=O)Nc4ccccc43)[C@@]23CN(C)CCC3=O)cc1 | 27.7 (≈ 12.5 µg/mL) | 111 (≈ 50 µg/mL)
12 | NC(=O)c1cnccn1 [PYRAZINAMIDE] | 50.8 (≈ 6.25 µg/mL) | 406 (≈ 50 µg/mL)
13 | COc1ccc([C@H]2CN(C)[C@@]3(C(=O)Nc4ccccc43)[C@@]23CN(C)CCC3=O)cc1 | 30.8 (≈ 12.5 µg/mL) | 61.6 (≈ 25 µg/mL)
14 | CN1CCC(=O)[C@]2(C1)[C@@H](c1ccccc1Cl)CN(C)[C@@]21C(=O)Nc2ccccc21 | 7.64 (≈ 3.13 µg/mL) | 30.5 (≈ 12.5 µg/mL)
15 | COc1ccc([C@H]2[C@@H]3CCCN3[C@@]3(C(=O)Nc4ccccc43)[C@@]23CN(C)CCC3=O)cc1 | 14.5 (≈ 6.25 µg/mL) | 57.9 (≈ 25 µg/mL)
16 | Cc1ccc([C@H]2[C@@H]3CCCN3[C@@]3(C(=O)Nc4ccccc43)[C@@]23CN(C)CCC3=O)cc1 | 7.53 (≈ 3.13 µg/mL) | 15 (≈ 6.25 µg/mL)
17 | COc1ccc([C@H]2[C@H](c3ccccc3)N[C@@]3(C(=O)Nc4ccccc43)[C@@]23CN(C)CCC3=O)cc1 | 26.7 (≈ 12.5 µg/mL) | 53.5 (≈ 25 µg/mL)
18 | CN1CCC(=O)[C@]2(C1)[C@@H](c1ccc(Cl)cc1Cl)[C@H](c1ccccc1)N[C@@]21C(=O)Nc2ccccc21 | 12.3 (≈ 6.25 µg/mL) | 98.7 (≈ 50 µg/mL)
